The target of assay [1] is T1, Acetylcholinesterase (Rattus norvegicus, UniProt P37136).
T1 sequence (P37136 whole entry): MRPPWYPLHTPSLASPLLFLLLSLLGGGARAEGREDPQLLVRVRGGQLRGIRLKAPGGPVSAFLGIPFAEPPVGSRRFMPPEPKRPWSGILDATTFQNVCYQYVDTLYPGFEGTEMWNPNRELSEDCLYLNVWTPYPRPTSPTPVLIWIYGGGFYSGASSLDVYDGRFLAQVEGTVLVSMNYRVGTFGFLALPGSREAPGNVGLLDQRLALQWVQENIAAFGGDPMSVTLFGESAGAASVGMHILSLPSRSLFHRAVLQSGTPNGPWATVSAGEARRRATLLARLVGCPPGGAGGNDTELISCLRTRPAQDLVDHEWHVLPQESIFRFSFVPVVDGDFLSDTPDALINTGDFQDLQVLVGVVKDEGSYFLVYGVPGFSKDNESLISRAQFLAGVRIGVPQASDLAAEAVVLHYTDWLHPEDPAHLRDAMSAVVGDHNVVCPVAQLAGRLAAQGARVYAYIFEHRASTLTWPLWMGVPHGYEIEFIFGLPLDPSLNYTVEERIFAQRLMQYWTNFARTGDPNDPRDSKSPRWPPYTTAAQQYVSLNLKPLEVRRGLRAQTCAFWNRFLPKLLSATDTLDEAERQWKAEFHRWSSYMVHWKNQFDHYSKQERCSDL
Briefly: Inhibition of AChE in rat cortex homogenates using acetylthiocholine iodide as substrate after 15 mins by Ellman's method.

The target of assay [2] is T2, Histamine H4 receptor (Homo sapiens, UniProt Q9H3N8). Briefly: Antagonist activity at histamine H4 receptor expressed in HEK293 cells co-transfected with pCRE-Luc gene assessed as inhibition of forskolin/histamine-induced cAMP accumulation at 1 uM after 5 hrs by luciferase reporter gene assay. It is filed as functional, cell-based. For orientation: Cyclic AMP is a second messenger, typically raised through Gs and lowered through Gi signalling.

For assay [3], the target named is Histamine H1 receptor (Homo sapiens) (UniProt P35367). Briefly: Antagonist activity at histamine H1 receptor expressed in HEK293 cells co-transfected with pCRE-Luc gene assessed as inhibition of forskolin/histamine-induced cAMP accumulation at 1 uM after 5 hrs by luciferase reporter gene assay. The assay is classed as functional, cell-based. In a few lines:
(§1)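 HEK-293 cells stably expressing H1R or H2R were grown in DMEM with 10% FBS and penicillin/streptomycin at 37 °C under 5% CO2. Transfectants were selected with 800 µg/mL G418. cAMP accumulation was induced by 1 µM histamine with test compound present and read out by CRE-luciferase transcription.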

The target of assay [4] is T3, Histamine H3 receptor (Homo sapiens, UniProt Q9Y5N1). The assay can be described thus: Antagonist activity at histamine H3 receptor expressed in HEK293 cells co-transfected with pCRE-Luc gene assessed as inhibition of forskolin/histamine-induced cAMP accumulation after 5 hrs by luciferase reporter gene assay. It is filed as functional, cell-based.
For assay [5], the target named is Histamine H2 receptor (Homo sapiens) (UniProt P25021). The assay can be described thus: Antagonist activity at histamine H2 receptor expressed in HEK293 cells co-transfected with pCRE-Luc gene assessed as inhibition of forskolin/histamine-induced cAMP accumulation at 1 uM after 5 hrs by luciferase reporter gene assay. It is filed as functional, cell-based. A digest of the protocol:
as §1

Assay [6] concerns the target T3, Histamine H3 receptor. Briefly: Inverse agonist activity at histamine H3 receptor expressed in HEK293 cells co-transfected with pCRE-Luc gene assessed as inhibition of forskolin/histamine-induced cAMP accumulation after 5 hrs by luciferase reporter gene assay. The assay is classed as functional, cell-based.
Assay [7] has as its target T3, Histamine H3 receptor. Briefly: Antagonist activity at histamine H3 receptor expressed in HEK293 cells co-transfected with pCRE-Luc gene assessed as inhibition of forskolin/histamine-induced cAMP accumulation at 1 uM after 5 hrs by luciferase reporter gene assay. It is filed as functional, cell-based.
Assay [8] addresses Acetylcholinesterase (Homo sapiens, UniProt P22303).
Assay [9] has as its target T2, Histamine H4 receptor. The assay can be described thus: Antagonist activity at histamine H4 receptor expressed in HEK293 cells co-transfected with pCRE-Luc gene assessed as inhibition of forskolin/histamine-induced cAMP accumulation after 5 hrs by luciferase reporter gene assay. The assay is classed as functional, cell-based.

The structures appear in SMILES notation. Values joined by “and” are separate entries in the source; they are usually repeats but may differ in a detail not shown here. Equal entries are not always repeated. Active and inactive are the calls of the source. The rule behind the calls is not given here. Where only a bound is given, the exact number is not on record here.

Broadly, the IC50 is the concentration at which inhibition is half-maximal. In general, inhibition refers to the drop in the measured response relative to a control, in per cent.

Chain of Histamine H1 receptor (Homo sapiens) (P35367 whole entry): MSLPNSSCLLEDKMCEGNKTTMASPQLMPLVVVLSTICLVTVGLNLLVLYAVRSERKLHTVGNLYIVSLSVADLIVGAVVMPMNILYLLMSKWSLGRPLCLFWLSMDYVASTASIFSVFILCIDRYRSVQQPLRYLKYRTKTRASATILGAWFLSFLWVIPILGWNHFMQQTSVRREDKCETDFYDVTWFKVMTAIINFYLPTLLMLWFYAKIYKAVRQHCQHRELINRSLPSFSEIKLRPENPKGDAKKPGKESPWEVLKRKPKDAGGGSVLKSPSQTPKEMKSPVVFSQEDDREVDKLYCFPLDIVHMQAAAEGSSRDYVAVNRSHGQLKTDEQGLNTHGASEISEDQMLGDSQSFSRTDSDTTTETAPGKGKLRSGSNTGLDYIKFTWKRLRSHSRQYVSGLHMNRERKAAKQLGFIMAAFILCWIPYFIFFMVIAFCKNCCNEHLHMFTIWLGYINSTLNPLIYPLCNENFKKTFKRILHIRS
T3 sequence (Q9Y5N1 whole entry): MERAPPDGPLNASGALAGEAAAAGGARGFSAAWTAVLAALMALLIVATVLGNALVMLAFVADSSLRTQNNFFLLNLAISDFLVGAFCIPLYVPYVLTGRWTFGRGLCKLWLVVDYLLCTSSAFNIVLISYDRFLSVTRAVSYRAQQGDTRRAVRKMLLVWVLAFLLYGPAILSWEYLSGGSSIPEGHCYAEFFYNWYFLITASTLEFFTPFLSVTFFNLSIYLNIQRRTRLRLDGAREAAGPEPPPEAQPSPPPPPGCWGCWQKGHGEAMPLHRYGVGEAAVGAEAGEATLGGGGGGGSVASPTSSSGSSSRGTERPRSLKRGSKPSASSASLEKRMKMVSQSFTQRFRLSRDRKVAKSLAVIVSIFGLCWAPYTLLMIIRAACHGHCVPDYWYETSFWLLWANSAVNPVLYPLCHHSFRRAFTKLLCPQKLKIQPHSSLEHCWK
Chain of Histamine H2 receptor (Homo sapiens) (P25021 whole entry): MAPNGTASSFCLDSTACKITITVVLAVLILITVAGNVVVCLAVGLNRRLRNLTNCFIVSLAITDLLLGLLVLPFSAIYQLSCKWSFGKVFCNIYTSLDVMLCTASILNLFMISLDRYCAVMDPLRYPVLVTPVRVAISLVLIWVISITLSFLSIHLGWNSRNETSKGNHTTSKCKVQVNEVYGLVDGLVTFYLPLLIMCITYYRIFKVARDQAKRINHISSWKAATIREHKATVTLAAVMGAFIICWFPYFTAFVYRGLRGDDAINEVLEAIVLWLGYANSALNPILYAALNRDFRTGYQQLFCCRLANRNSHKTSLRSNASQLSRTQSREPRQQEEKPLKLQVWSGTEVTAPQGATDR
T2 sequence (Q9H3N8 whole entry): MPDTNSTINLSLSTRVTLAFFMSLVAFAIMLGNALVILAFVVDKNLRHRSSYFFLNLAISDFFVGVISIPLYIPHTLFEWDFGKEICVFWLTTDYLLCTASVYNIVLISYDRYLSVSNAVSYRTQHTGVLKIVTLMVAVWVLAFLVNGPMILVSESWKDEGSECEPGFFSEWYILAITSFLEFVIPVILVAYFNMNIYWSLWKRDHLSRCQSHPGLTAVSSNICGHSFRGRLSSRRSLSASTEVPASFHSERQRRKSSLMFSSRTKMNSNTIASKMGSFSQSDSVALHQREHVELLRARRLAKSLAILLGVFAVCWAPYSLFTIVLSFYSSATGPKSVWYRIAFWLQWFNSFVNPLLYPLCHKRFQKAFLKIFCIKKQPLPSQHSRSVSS
Chain of Acetylcholinesterase (Homo sapiens, UniProt P22303) (P22303 whole entry): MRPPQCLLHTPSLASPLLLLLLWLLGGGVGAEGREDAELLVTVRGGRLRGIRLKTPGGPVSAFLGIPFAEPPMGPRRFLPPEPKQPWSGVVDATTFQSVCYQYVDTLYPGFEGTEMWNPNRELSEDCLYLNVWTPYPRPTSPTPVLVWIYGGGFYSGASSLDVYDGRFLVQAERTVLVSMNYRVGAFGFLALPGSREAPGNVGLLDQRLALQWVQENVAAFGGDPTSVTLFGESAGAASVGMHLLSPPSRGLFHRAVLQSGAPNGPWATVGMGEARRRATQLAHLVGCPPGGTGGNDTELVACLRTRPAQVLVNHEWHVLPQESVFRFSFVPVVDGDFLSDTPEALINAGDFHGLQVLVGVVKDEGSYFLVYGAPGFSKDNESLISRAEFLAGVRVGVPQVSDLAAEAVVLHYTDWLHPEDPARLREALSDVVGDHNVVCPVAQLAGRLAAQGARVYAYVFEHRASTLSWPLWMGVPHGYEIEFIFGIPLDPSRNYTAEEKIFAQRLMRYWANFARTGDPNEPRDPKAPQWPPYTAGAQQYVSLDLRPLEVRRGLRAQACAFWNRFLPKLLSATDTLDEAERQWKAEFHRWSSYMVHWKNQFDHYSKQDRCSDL

On to `Nc1nc2ccccc2nc1NCCOc1ccc(CN2CCCCC2)cc1`, for which the results for the IC50 on Acetylcholinesterase [1] (read-out: IC50), at Histamine H3 receptor [4] and on Histamine H3 receptor [6] (hek293) were 1600 nM, 52.4 nM and “Not Active”, respectively. On Histamine H4 receptor [2], the inhibition entry was “Active”. For the same compound, the inhibition result in [3] and in [5] was “inactive” throughout.
As for `Nc1nc2ccccc2nc1NCc1ccc(CN2CCCCC2)cc1`, the IC50 on Acetylcholinesterase [1] (read-out: IC50) was 476 nM; at Histamine H3 receptor [6] (hek293), “Not Active”.
In the case of `Nc1nc2ccccc2nc1C(=O)Nc1ccc(CN2CCCC2)cc1`, the IC50 on Acetylcholinesterase [1] (read-out: IC50) came out at 1500 nM; on Histamine H3 receptor [4] it was 260 nM; on Histamine H3 receptor [6] (read-out: IC50), 378 nM. The inhibition entry at Histamine H4 receptor [2] is “Active”. In addition, the inhibition entry in [3] and in [5] was “inactive” each time. Further, the inhibition on Histamine H3 receptor [7] was 72.8%.
Regarding `Nc1nc2ccccc2nc1/N=C/c1ccc(CN2CCCCC2)cc1`, the figures for the concentration for half-maximal inhibition (IC50) at Acetylcholinesterase [1] (read-out: IC50) and on Histamine H3 receptor [6] (hek293) were 748 nM and “Not Active”, respectively.
`CCN(CC)Cc1ccc(OCCNc2nc3ccccc3nc2N)cc1`: the IC50 at Acetylcholinesterase [1] (read-out: IC50) is 3870 nM; on Histamine H3 receptor [4], 182 nM; at Histamine H3 receptor [6] (hek293) it was “Not Active”. Moreover, the inhibition result on Histamine H4 receptor [2] was “Active”. Moreover, the inhibition entry in assay [3] and in assay [5] was “inactive” in each case.
On to `Nc1nc2ccccc2nc1CNc1ccc(CN2CCCCC2)cc1`, for which the IC50 result at Acetylcholinesterase [1] is “Not Active”; at Histamine H3 receptor [4], 130 nM; on Histamine H3 receptor [6] (hek293) it was “Not Active”. Moreover, on Histamine H4 receptor [2], the inhibition entry was “Active”. Besides, the inhibition result in assay [3] and in assay [5] was “inactive” each time.
With `Nc1nc2ccccc2nc1C(=O)NC1CCN(Cc2ccccc2)CC1`, the half-inhibitory concentration (IC50) entry against Acetylcholinesterase [1] and on Histamine H3 receptor [6] (hek293) was “Not Active” each time.
On Acetylcholinesterase [8], `COc1cc2c(cc1OC)C(=O)C(Oc1ccc(CN3CCCC3)cc1)C2` (stereo not given) had an IC50 of 50 nM.
As to `Nc1nc2ccccc2nc1NC(=O)c1ccc(CN2CCCCC2)cc1` [listing 1 of 3 here], the IC50 was 313 nM at Acetylcholinesterase [1] (read-out: IC50), greater than 10000 nM on Histamine H4 receptor [9] (hek293), 511 nM at Histamine H3 receptor [4] and 171 nM on Histamine H3 receptor [6] (read-out: IC50).
Consider `Nc1nc2ccccc2nc1NCC(=O)NC1CCN(Cc2ccccc2)CC1`, for which the IC50 on Acetylcholinesterase [1] (read-out: IC50) is 1330 nM; at Histamine H3 receptor [6] (hek293) it was “Not Active”. In addition, at Histamine H3 receptor [7], the inhibition stood at 4.5%.
As to `S=C(NC1CCCCC1)N1CCC(c2cnc[nH]2)CC1` [THIOPERAMIDE], the inhibition result in assay [3] and in assay [5] was “inactive” each time. In addition, at Histamine H3 receptor [6] (hek293), the IC50 entry is recorded as “Not Active”.
As to `Nc1nc2ccccc2nc1NCCCOc1ccc(CN2CCCCC2)cc1`, the results for the IC50 on Acetylcholinesterase [1] (read-out: IC50) and at Histamine H3 receptor [6] (hek293) were 1930 nM and “Not Active”, respectively.
Take `Cl.Nc1nc2ccccc2nc1NC(=O)c1ccc(CN2CCCC2)cc1`: the IC50 result on Acetylcholinesterase [1] and on Histamine H3 receptor [6] (hek293) was “Not Active” throughout. Further, at Histamine H3 receptor [7], the inhibition amounted to 0.8%.
As to `Nc1nc2ccccc2nc1NCC(=O)Nc1ccc(CN2CCCCC2)cc1`, the half-maximal inhibitory concentration (IC50) is 1160 nM on Acetylcholinesterase [1] (read-out: IC50) and “Not Active” on Histamine H3 receptor [6] (hek293).
`Nc1nc2ccccc2nc1NC(=O)C1CCN(Cc2ccccc2)CC1`: the half-inhibitory concentration (IC50) result on Acetylcholinesterase [1] and on Histamine H3 receptor [6] (hek293) was “Not Active” throughout.
In the case of `Nc1nc2ccccc2nc1NC(=O)c1ccc(CN2CCCCC2)cc1` [listing 2 of 3 here], the IC50 on Acetylcholinesterase [1] (read-out: IC50) was 483 nM; at Histamine H4 receptor [9], greater than 10000 nM; at Histamine H3 receptor [4], 280 nM; on Histamine H3 receptor [6] (read-out: IC50), 189 nM.
Regarding `CN1CCN(Cc2ccc(OCCNc3nc4ccccc4nc3N)cc2)CC1`, the IC50 result against Acetylcholinesterase [1] and at Histamine H3 receptor [6] (hek293) was “Not Active” each time.
On to `Nc1nc2ccccc2nc1NC(=O)c1ccc(CN2CCCCC2)cc1` [listing 3 of 3 here], for which, on Histamine H4 receptor [2], the inhibition result was “Active”. Besides, the inhibition result in assay [3] and in assay [5] was “inactive” each time. On Histamine H3 receptor [7], the inhibition was 74.4% and 65.3%.
As for `Nc1nc2ccccc2nc1NCC(=O)Nc1ccc(CN2CCCC2)cc1`, the IC50 was 1170 nM at Acetylcholinesterase [1] (read-out: IC50) and “Not Active” at Histamine H3 receptor [6] (hek293).
In the same order, the values of `Nc1nc2ccccc2nc1C(=O)Nc1ccc(CN2CCCCC2)cc1` are 892 nM and “Not Active”.
